Screening data (PubChem)
PREPL inh: PREPL enzyme inhibitors, primary screen, biochemical, fluorescence polarization; Prolyl endopeptidase-like (Homo sapiens), Q4J6C6; recombinant PREPL, fluorescence polarization activity-based probe; inhibition, % at 5.96 µM; 0.68% of 320,000 active; AID 2751, 2010; in the data active = inhibition above about 43%;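 note: 0% = enzyme with DMSO and 100% = wells lacking enzyme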
PP5 primary: PP5 phosphatase inhibitors, primary screen, biochemical, fluorescence. Serine/threonine-protein phosphatase 5 (Homo sapiens), P53041. purified PP5c, OMFP substrate fluorescence. inhibition, % at 6.7 µM. 0.18% of 320,000 active. AID 1987, 2009;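 active = inhibition above the campaign's mean inhibition across all tested compounds plus 3 SD, cut at about 9.5% in these data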;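 note: 0% = DMSO only and 100% = 100 µM cantharidin control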
UCH37 inh: inhibitors of human UCH37 deubiquitinase, primary screen, biochemical, Ub-AMC cleavage, fluorescence | Ubiquitin carboxyl-terminal hydrolase isozyme L5 (Homo sapiens), Q9Y5K5 | purified proteasome/UCH37 | inhibition, % (concentration not given with the values) | 0.33% of 330,000 active;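 active = mean inhibition over replicate wells above about 20%, limit read from the data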;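 note: 0% = compound-free wells with enzyme and 100% = wells lacking proteasome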
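Assay system: Proteasome-bound UCH37. Buffer or medium: pH 7.4 Tris-HCl (50 mM) with ovalbumin, ATP-MgCl2, DTT. Incubation: 30 min preincubation with enzyme, 25 min cleavage at room temperature. Measured by: fluorescence, ex 355 nm, em 460 nm. Read-out basis: percent inhibition. Control set: wells without proteasome as full block, compound-free enzyme plus substrate as uninhibited.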
CTSL1 counter: Fasciola hepatica cathepsin L1 inhibitors, primary screen, counter-screen for PFM18AAP inhibitor project, biochemical, QFRET, fluorogenic peptide substrate | 0.49% of 300,000 active | recombinant F. hepatica cathepsin L1, Z-Leu-Arg-MCA fluorescence | inhibition, % at 5.96 µM;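 active = inhibition above the mean of all tested compounds plus 3 SD, set per screening campaign, cut at about 17% in these data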;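 note: 0% = plate median of test compound wells and 100% = 1 µM Z-Phe-Ala-diazomethylketone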
PP1 counter: PP1-alpha phosphatase inhibitors, primary screen, counter-screen for PP5 inhibitor project, biochemical, fluorescence, OMFP substrate, single point; Serine/threonine-protein phosphatase PP1-alpha catalytic subunit (Homo sapiens), P62136; purified PP1alpha; inhibition, % at 6.7 µM; 0.9% of 320,000 active;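 active = inhibition above the mean inhibition of all tested compounds plus 3 SD, computed separately for each screening campaign, cut at about 15% in these data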
Target sequence (P62136 whole entry, looked up): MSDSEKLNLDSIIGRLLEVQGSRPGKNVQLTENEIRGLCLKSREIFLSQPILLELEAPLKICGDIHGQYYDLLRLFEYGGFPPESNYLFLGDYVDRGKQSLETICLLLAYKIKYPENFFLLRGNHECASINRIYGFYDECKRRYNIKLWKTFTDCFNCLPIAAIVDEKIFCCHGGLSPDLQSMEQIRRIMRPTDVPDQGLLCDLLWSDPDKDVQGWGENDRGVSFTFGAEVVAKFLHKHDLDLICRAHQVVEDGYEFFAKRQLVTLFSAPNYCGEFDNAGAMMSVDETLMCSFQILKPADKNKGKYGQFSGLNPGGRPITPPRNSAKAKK
UBC13 polyUb: UBC13 polyubiquitin chain formation inhibitors, primary screen, biochemical, TR-FRET, uHTS | Ubiquitin-conjugating enzyme E2 N (Homo sapiens), P61088 | inhibition, % at 20 µM | 0.47% of 330,000 active | AID 485273, 2010; in the data active = inhibition above about 45%, passing the limit was not always enough
Casp3 counter: CASP3 inhibitor validation, counterassay for project on UBE2N polyubiquitination blockers, biochemical, one dose. 4% of 1,400 active. shares compounds with UBC13 polyUb. Recombinant caspase-3, Caspase-Glo 3/7 luminescence, 60 min. inhibition, % at 20 µM;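 active = mean inhibition across replicates above about 26%, limit read from the data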;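 note: plate controls were DMSO with caspase-3 for no effect and DMSO wells lacking enzyme for full effect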
Target sequence (P42574 whole entry, looked up): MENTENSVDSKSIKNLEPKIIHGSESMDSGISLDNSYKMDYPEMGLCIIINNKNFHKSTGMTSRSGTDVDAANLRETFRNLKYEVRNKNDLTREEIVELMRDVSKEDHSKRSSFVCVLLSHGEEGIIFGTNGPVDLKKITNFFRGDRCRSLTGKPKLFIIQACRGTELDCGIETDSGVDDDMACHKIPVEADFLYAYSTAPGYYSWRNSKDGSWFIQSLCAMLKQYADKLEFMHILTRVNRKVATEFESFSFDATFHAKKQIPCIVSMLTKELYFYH
UBC13 conf: UBC13 polyubiquitination inhibitors, single-point retest, confirmation, biochemical, TR-FRET, single concentration. shares compounds with UBC13 polyUb. inhibition, % at 10 µM. 68% of 1,400 active; in the data active = inhibition above about 45%
Starred values were filed as active, the others as inactive; ? = inconclusive; . = not tested or not shown. In the library only some 2.3% were active in any assay of this set; here they are far more common.

SMILES	PREPL inh	PP5 primary	UCH37 inh	CTSL1 counter	PP1 counter	UBC13 polyUb	Casp3 counter	UBC13 conf
Oc1ccc2ccccc2c1CNc1ccccn1	-27	0	3	-1	-1	56*	-2	49*
CC(=NNC(=O)c1ccc(-c2ccccc2)cc1)c1cccc(O)c1	.	.	-4	.	.	.	.	.
NC(=S)N=Nc1c(O)n(CCCl)c2ccc(Cl)cc12	11	2	3	5	-2	68*	-3	90*
Cc1cccc(C=NNC(=O)c2cc(Br)ccc2OCc2ccccc2)n1	.	.	7	.	.	.	.	.
COc1ccc(C(CNC(=O)c2ccc(-c3nc4ccccc4s3)o2)N2CCCC2)cc1 (stereo not drawn)	-67	1	-34	.	1	61*	8	53*
Cc1noc(/C=C/c2ccco2)c1S(=O)(=O)N1CCC(C(=O)NC(C)c2ccccc2)CC1 (stereo not drawn)	12	4	3	3	5	-27	.	.
CC(=NN)c1c(-c2ccccc2)c2cc(Br)ccc2[nH]c1=O	.	.	5	.	.	.	.	.
NC(=O)c1ccc(Cn2c(C(=O)c3cc(Cl)c(N)c(Cl)c3)c3ccccc3[n+]2[O-])cc1	-1	1	2	1	0	98*	0	95*
COc1ccc(/C=C/C(=O)Nc2c(C)nn(C)c2C)cc1COc1ccc(Cl)cc1Br	-8	-3	6	2	-2	60*	-2	63*
COc1ccc(N(C(=O)c2snc(C(N)=O)c2N)C(C(=O)NC2CCCC2)c2ccc3ncccc3c2)cc1 (stereo not drawn)	26	1	-9	7	0	48*	-1	48*
COc1cccc(NC(=O)c2cnc(SCC(=O)NCc3ccc4c(c3)OCO4)n(C)c2=O)c1	-18	-1	-51	3	-5	56*	98*	50*
C=CCOc1ccc(C=NNC(=O)CN(c2cc(Cl)ccc2OC)S(=O)(=O)c2ccc(C)c([N+](=O)[O-])c2)cc1	.	.	5	.	.	.	.	.
COc1cccc(-c2nn(C)c3sc(C(=O)NCCCN(C)Cc4ccccc4)cc23)c1	-48	0	-65	5	-1	53*	-3	59*
CCC(=O)c1ccc(OCC(=O)Nc2nc(C)cs2)cc1	5	.	1	.	.	5	.	.
O=C(C[n+]1ccccc1)NN=Cc1ccc(F)cc1	.	.	2	.	.	.	.	.
NC(=S)N=Nc1c(O)[nH]c2ccccc12	2	-1	11	2	2	63*	2	80*
C#CCOCCOCCOCCNc1nc(N2CCN(C(=O)CCCCCCCCCCNC(=O)[C@H]([C@@H](C)CC)n3cc(CCCCCN)nn3)CC2)nc(N2CCN(C(=O)CCCCCCCCCCNC(=O)[C@H](CCCCN)n3cc(CCCC(=O)O)nn3)CC2)n1	29	3	.	2	15	114*	-2	105*
CC(C)N1CCc2c(sc(NC(=O)c3cc(-c4cccs4)nc4ccccc34)c2C(N)=O)C1	6	5	.	4	3	54*	-4	49*
CCCC(C(=O)NC(C)(C)C)N(C(=O)c1snc(C(N)=O)c1N)c1ccc2c(c1)OCCO2 (stereo not drawn)	0	2	-23	2	-2	65*	-3	86*
N#Cc1c(SCc2ccccc2)nc(N2CCOCC2)c2c1CCCC2	14	0	0	2	2	10	.	.
COc1ccccc1N1CCN(C(=O)C(=O)NN=Cc2cccc(O)c2)CC1	.	.	2	.	.	.	.	.
N#Cc1sc2nc(-c3cccs3)cc(-c3ccc(F)cc3)c2c1N	14	0	-32	-1	-1	59*	-2	34
O=C(Cn1cnc2ccccc21)NN=Cc1cccnc1	.	.	-1	.	.	.	.	.
COc1ccc(C(=O)Nn2c(SCC(=O)c3ccc(Cl)cc3)nc3ccccc3c2=O)cc1	2	2	2	1	4	50*	0	56*
CC(C)Cn1cc(C(=O)NCCCN2CCC(C)CC2)c2c3ccccc3n(C)c2c1=O	-6	0	-38	-1	-2	76*	-4	50*
SMILES	PREPL inh	PP5 primary	UCH37 inh	CTSL1 counter	PP1 counter	UBC13 polyUb	Casp3 counter	UBC13 conf
O=C(COC(=O)c1cc(Cl)ccc1O)NC(=O)NCc1ccccc1	6	3	-47	.	-1	50*	-3	?
C=CCOc1ccc(Br)cc1C=NO	.	.	3	.	.	.	.	.
CCc1ccccc1NC(=S)N=C(N)Nc1nc(C)c2cc(C)ccc2n1	.	.	1	.	.	.	.	.
COCCCNC(=O)C(Cc1ccccc1)NS(=O)(=O)c1ccc2c(c1)c(=O)n(C)c(=O)n2C (stereo not drawn)	1	0	4	-1	-7	7	.	.
Cc1occc1-c1nnc(SCC(=O)c2ccc(F)cc2)n1Cc1ccco1	2	0	0	-1	-2	1	.	.
COc1ccc(C(=O)Nn2c(SCC(=O)N3CCC(C)CC3)nc3ccccc3c2=O)cc1	3	3	-4	-4	-1	80*	85*	84*
C#CCOCCOCCOCCNc1nc(N2CCN(C(=O)[C@H](Cc3ccc(O)cc3)n3cc([C@@H](N)C(C)CC)nn3)CC2)nc(N2CCN(C(=O)[C@H](CCCCN)n3cc([C@@H](N)CC(C)C)nn3)CC2)n1 (stereo partly drawn)	21	2	2	3	0	58*	-2	50*
CC(=O)Nc1ccc(-c2cc(NC(C)=O)n(-c3ccccc3)n2)cc1	-2	3	3	3	-4	-5	.	.
